Data: ChEMBL document CHEMBL3872208, “Synthesis and pharmacological characterization of novel N-(trans-4-(2-(4-(benzo[d]isothiazol-3-yl)piperazin-1-yl)ethyl)cyclohexyl)amides as potential multireceptor atypical antipsychotics” (Eur J Med Chem, 2016)

Tests used:
[1] = Oral bioavailability in Sprague-Dawley rat brain at 2 mg/kg administered as single dose by LC-MS/MS analysis; type: ADME, organism-based
Outline: (§1)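 Male SD rats, single dose: 0.5 mg/kg i.v. or 2.0 mg/kg p.o. Vehicle is 5% DMSO, 10% Solutol HS 15 and 85% PBS. Heparinized blood is sampled at 5, 15 and 30 min and at 1, 2, 4, 8 and 24 h after dosing. Plasma is reported in ng/mL and brain in ng/g. F is derived from the p.o. and i.v. arms.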

D(2) dopamine receptor [2] = molecular target: T1, D(2) dopamine receptor (Homo sapiens, UniProt P14416); test: Agonist activity at D2 receptor (unknown origin) expressed in CHOK1 cells co-expressing G-alpha 15 by fluo-4 dye based FLIPR assay; type: cell-based, CHO-K1
[3] = Half life in Sprague-Dawley rat brain at 2 mg/kg, po administered as single dose by LC-MS/MS analysis; type: ADME, organism-based; outline: as §1
[4] = molecular target: T2, Muscarinic acetylcholine receptor M1 (Homo sapiens, UniProt P11229); test: Displacement of [3H]pirenzepine from recombinant human M1 receptor expressed in CHO cell membranes at 1 uM after 60 mins by scintillation counting method relative to control; details: CHO cell membranes expressing recombinant human M1 receptor, probe [3H]pirenzepine
T2 sequence (P11229 whole entry): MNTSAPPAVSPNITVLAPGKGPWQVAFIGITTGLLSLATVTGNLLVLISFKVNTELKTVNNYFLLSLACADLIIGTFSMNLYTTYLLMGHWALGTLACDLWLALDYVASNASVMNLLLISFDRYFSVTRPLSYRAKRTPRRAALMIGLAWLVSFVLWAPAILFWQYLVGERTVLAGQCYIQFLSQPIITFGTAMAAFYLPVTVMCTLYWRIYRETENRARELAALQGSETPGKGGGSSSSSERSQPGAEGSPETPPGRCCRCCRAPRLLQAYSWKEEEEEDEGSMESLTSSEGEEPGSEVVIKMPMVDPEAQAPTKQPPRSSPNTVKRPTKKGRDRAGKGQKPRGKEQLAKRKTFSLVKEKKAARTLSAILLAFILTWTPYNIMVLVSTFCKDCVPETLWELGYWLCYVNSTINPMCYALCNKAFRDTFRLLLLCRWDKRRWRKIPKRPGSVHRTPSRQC
Outline: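 Nonspecific binding defined with […]. Filtered on PEI-soaked GF/B and scintillation counted. Expressed as percent inhibition of control specific binding at a single test concentration.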

[5] = Half life in Sprague-Dawley rat plasma at 2.0 mg/kg, po administered as single dose by LC-MS/MS analysis; type: ADME, organism-based; outline: as §1
[6] = Apparent clearance in Sprague-Dawley rat plasma at 0.5 mg/kg, iv administered as single dose by LC-MS/MS analysis; type: ADME, organism-based; details: read-out: CL(app) (converted); outline: as §1
Rattus norvegicus [7] = test: Toxicity in Sprague-Dawley rat assessed as cataleptogenic effect by measuring time spent in cataleptic position at 1 to 10 mg/kg, po measured after 0.5 to 2 hrs; type: organism-based; details: in vivo
Outline: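 Male SD rats (180–250 g, n = 7) dosed orally at 1.0, 3.0 or 10.0 mg/kg. Forepaws placed on a bar 0.9 cm in diameter, 11 cm high, at 30, 60 and 120 min after dosing. Time held is expressed as a percentage of the 60 s maximum (mean ± SEM).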

D(2) dopamine receptor [8] = molecular target: T1, D(2) dopamine receptor; test: Displacement of [3H]spiperone from recombinant human D2L receptor expressed in CHO cell membranes after 60 mins by scintillation counting method
[9] = Cmax in Sprague-Dawley rat brain at 2 mg/kg, po administered as single dose by LC-MS/MS analysis; type: ADME, organism-based; design: dose 2 mg/kg, route oral; outline: as §1
Rattus norvegicus [10] = test: Reversal of PCP-induced hyperlocomotion activity in ip dosed Sprague-Dawley rat pretreated for 10 mins followed by PCP challenge measured after […]; type: functional, organism-based
[11] = Cmax in Sprague-Dawley rat plasma at 0.5 mg/kg, iv administered as single dose by LC-MS/MS analysis; type: ADME, organism-based; design: dose 0.5 mg/kg, route intravenous; outline: as §1
[12] = molecular target: T3, 5-hydroxytryptamine receptor 2A (Homo sapiens, UniProt P28223); details: CHO-K1, 10 uM
[13] = Tmax in Sprague-Dawley rat plasma at 2 mg/kg, po administered as single dose by LC-MS/MS analysis; type: ADME, organism-based; outline: as §1
[14] = molecular target: T4, 5-hydroxytryptamine receptor 1A (Homo sapiens, UniProt P08908); test: Antagonistic activity at 5-HT1A receptor (unknown origin) expressed in CHOK1 cells co-expressing G-alpha 15 assessed as inhibition of serotonin-induced calcium flux by Fluo-4 based FLIPR assay; type: functional, cell-based, CHO-K1
T4 sequence (P08908 whole entry): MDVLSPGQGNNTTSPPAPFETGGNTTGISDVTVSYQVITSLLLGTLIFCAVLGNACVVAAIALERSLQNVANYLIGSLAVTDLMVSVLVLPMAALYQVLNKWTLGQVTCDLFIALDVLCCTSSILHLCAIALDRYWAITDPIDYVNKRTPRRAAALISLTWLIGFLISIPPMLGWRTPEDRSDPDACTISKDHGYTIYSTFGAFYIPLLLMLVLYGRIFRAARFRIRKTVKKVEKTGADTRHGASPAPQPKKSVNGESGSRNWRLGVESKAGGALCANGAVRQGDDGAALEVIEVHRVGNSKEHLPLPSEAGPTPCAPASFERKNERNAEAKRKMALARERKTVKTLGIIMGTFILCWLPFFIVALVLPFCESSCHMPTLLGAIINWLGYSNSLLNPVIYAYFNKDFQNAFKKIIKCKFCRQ

D(3) dopamine receptor = D(3) dopamine receptor (Homo sapiens, UniProt P35462); test: Displacement of [3H]methyl-spiperone from recombinant human D3 receptor expressed in CHO cell membranes after 60 mins by scintillation counting method
[15] = molecular target: T3, 5-hydroxytryptamine receptor 2A; test: Agonist activity at 5-HT2A receptor (unknown origin) expressed in CHOK1 cells co-expressing G-alpha 15 by Fluo-4 dye based FLIPR assay; type: cell-based, CHO-K1
[16] = molecular target: T4, 5-hydroxytryptamine receptor 1A; test: Displacement of [3H]8-OH-DPAT from recombinant human 5-HT1A receptor expressed in HEK293 cell membranes after 60 mins by scintillation counting method
[17] = Apparent clearance in Sprague-Dawley rat plasma at 2 mg/kg, po administered as single dose by LC-MS/MS analysis; type: ADME, organism-based; details: read-out: CL(app) (converted); outline: as §1
[18] = Cmax in Sprague-Dawley rat plasma at 2.0 mg/kg, po administered as single dose by LC-MS/MS analysis; type: ADME, organism-based; design: dose 2 mg/kg, route oral; outline: as §1

T3 sequence (P28223 whole entry): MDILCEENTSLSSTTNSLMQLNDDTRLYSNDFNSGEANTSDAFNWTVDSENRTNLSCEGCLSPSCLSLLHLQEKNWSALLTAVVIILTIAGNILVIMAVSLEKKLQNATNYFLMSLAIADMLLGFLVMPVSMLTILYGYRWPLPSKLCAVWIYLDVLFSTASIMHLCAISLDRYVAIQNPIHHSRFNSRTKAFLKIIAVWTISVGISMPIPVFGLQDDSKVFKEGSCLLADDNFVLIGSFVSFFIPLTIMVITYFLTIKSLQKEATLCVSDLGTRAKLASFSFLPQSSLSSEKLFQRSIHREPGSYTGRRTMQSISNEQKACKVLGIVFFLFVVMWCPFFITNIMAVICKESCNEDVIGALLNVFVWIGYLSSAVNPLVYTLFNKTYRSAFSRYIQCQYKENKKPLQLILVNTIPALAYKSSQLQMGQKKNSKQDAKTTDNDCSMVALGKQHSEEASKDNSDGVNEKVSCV
T1 sequence (P14416 whole entry): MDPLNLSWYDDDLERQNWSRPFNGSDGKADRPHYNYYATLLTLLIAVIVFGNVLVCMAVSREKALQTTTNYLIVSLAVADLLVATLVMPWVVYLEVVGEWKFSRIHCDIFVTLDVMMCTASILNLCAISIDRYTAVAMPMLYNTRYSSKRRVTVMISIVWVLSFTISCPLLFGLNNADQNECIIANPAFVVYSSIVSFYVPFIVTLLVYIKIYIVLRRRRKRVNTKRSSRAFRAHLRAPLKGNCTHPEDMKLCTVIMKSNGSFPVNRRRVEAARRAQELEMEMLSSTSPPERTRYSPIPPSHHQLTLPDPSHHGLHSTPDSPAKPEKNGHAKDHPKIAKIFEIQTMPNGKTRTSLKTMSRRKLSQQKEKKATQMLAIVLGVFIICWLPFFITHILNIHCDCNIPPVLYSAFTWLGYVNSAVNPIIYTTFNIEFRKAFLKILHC
Sequence of D(3) dopamine receptor (P35462 whole entry): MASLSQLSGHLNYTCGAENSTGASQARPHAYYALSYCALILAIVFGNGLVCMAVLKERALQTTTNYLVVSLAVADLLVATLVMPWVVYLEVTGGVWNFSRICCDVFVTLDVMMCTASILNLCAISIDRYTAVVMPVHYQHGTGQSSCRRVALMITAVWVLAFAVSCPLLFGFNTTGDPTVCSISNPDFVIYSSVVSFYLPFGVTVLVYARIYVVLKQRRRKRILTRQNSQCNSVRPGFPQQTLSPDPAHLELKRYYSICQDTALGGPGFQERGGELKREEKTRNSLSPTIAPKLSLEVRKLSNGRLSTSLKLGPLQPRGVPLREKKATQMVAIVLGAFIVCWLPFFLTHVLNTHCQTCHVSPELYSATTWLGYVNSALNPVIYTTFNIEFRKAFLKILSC

Structure (SMILES): O=C(N[C@H]1CC[C@H](CCN2CCN(c3nsc4ccccc34)CC2)CC1)c1ccco1
- bioavailability [1]: 20.7%
- EC50 (D(2) dopamine receptor [2]): > 10000 nM
- half-life [3]: 16.3 h
- inhibition at 1 h, 1 µM [4]: 50.6%
- half-life [5]: 1.7 h
- clearance [6]: 76.7 mL/min/kg
- Activity (Rattus norvegicus [7]): Non-Toxic
- Ki (D(2) dopamine receptor [8]): 2.9 nM
- Cmax [9]: 52.8 ng/mL
- Activity (Rattus norvegicus [10]): Dose-dependent effect
- Cmax [11]: 135 ng/mL
- inhibition [12]: 97%
- Tmax [13]: 0.5 h
- IC50 [14]: 46.1 nM
- Ki (D(3) dopamine receptor): 0.13 nM
- EC50 [15]: > 10000 nM
- Ki [16]: 1.3 nM
- CL/F [17]: 582 mL/min/kg
- Cmax [18]: 18.4 ng/mL
